Hits are enriched below; roughly 2.1% of the tested compounds scored in any of these assays.
Scp-1 inhibitor: blocks human Scp-1 phosphatase activity; Q9GZU7; Recombinant Scp1, phosphopeptide, malachite green phosphate absorbance; inhibition, % at 20 µM; 340,000 tested, 0.88% active; AID 493091;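 active = inhibition above about 50% at 20 µM, limit read from the data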;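 also: plate controls were DMSO wells with enzyme for no effect and wells lacking enzyme for full effect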
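System: truncated SCP-1 phosphatase (76-261aa); medium: Tris acetate buffer pH 5.5 with MgCl2 and Tween-20; incubation: 45 min room-temperature reaction, 5 min colour, 30 min stabiliser; compound: single 20 µM dose, 1% DMSO; reagent: Phosphorylated 17-residue peptide substrate; read-out: % inhibition at 20 µM; technique: colorimetric free-phosphate detection, absorbance 630 nm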
SUMO1-SIM PPI: SUMO1-SIM interaction modulation. SUMO1 binding to a labelled peptide, TR-FRET, 1 h. inhibition, % at 20 µM. P63165. 360,000 tested, 0.33% active; in the data active = inhibition above about 37%
Target sequence (P63165 whole entry, looked up): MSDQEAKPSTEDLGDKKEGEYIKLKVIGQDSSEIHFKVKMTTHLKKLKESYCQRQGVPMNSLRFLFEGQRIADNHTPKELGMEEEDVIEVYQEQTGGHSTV
DNMT1 inh: blocks human DNA methyltransferase DNMT1. P26358. DNMT1 molecular beacon, Hinp1I cleavage, fluorescence. inhibition (reported as % activation of signal), % at 10 µM. 360,000 tested, 0.83% active. AID 588458; in the data active = inhibition above about 50%
GRK2 aptamer HTS: inhibitors of human GRK2 displacing RNA aptamer. inhibition of aptamer binding, % at 10 µM. AID 488847. bead flow cytometry, FAM-aptamer displacement from GRK2. 330,000 tested, 0.59% active;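 active = inhibition of aptamer binding above 40%, roughly 3 SD of noise, on plates passing a quality check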;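 also: median bead fluorescence of bound FAM aptamer so fluorescent compounds give negative values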
Target sequence (P25098 whole entry, looked up): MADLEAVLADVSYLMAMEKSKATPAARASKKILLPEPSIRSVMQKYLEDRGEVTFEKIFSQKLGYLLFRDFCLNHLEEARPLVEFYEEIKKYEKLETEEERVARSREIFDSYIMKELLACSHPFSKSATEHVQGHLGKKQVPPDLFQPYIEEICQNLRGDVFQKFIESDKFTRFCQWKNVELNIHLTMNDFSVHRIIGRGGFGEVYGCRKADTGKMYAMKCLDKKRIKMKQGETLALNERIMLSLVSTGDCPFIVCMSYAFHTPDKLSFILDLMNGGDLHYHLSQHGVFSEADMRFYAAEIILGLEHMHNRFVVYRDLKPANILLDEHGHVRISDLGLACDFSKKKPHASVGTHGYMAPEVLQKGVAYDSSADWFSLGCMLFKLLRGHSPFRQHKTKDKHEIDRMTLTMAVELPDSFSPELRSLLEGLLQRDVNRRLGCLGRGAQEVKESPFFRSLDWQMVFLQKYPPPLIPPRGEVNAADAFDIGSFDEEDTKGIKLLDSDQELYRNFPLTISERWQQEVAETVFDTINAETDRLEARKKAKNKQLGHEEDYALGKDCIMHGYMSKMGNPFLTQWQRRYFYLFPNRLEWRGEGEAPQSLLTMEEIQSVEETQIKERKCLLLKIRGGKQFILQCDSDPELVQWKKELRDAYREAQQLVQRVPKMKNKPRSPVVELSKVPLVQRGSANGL
STEP block: blocks human striatal-enriched tyrosine phosphatase. recombinant STEP, OMFP fluorogenic substrate, fluorescence. inhibition, % at 20 µM. 360,000 tested, 0.25% active;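 active = inhibition at 20 µM, scaled per plate between control wells, above about 37%, limit read from the data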;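 also: 0% = DMSO with enzyme and substrate and 100% = substrate only without enzyme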
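System: STEP (striatal-enriched tyrosine phosphatase) enzyme, cell-free; medium: Bis-Tris pH 6.0 buffer with DTT, detergent; dosing: 20 µM, 1% DMSO; times: reaction 20 min, ambient temperature; detection: fluorescence, 480/540 nm; read-out basis: normalized % inhibition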
LMPTP block: LMPTP (human) inhibition | P24666 | recombinant LMPTP-A, OMFP fluorogenic substrate, fluorescence intensity | inhibition, % at 20 µM | 360,000 tested, 0.22% active | AID 651560;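 active = compounds that cut the enzyme signal by at least half of the control window in the single-dose screen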;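 also: plate controls were DMSO wells with enzyme plus substrate for no effect and substrate without enzyme for full effect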
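Buffer or medium: Bis-Tris pH 6.0, DTT, detergent; Assay system: LMPTP-A enzyme; Quantity: 0.625 nM enzyme; Detection: endpoint fluorescence intensity; Times: 50 min dark incubation at room temperature; Controls: substrate-only low control, DMSO enzyme-plus-substrate high control; Doses: single 20 µM dose; Read-out: percent inhibition versus substrate-only and uninhibited controls; Reagent: 400 µM OMFP.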
Scp1 confirm: confirmation of human Scp-1 phosphatase inhibitors | shares compounds with Scp-1 inhibitor | recombinant SCP-1 catalytic domain, phosphate release, malachite green absorbance | inhibition, % at 20 µM | 2,500 tested, 61% active;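 also: plate controls were DMSO with enzyme for no effect and buffer wells lacking enzyme for full effect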
Scp-1 MG ctr: colorimetric interference in Scp-1 counter-screen; shares compounds with Scp-1 inhibitor; Colorimetric interference counterscreen, malachite green absorbance 630 nm; apparent inhibition (interference), % at 20 µM; 2,500 tested, under 10 active; AID 540313;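 also: compounds added after enzyme reaction finished so only phosphate colour detection is probed; plate controls were DMSO wells with completed Scp-1 reaction for no effect and substrate wells lacking enzyme for full effect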
Scp-1 Tm shift: Scp-1 (human) binding by thermal shift; shares compounds with Scp-1 inhibitor; Recombinant SCP1, Sypro Orange thermal shift Tm; thermal shift relative to vanadate control, % at 40 µM; 1,500 tested, 25% active;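 active = substances whose mean melting-temperature shift, as a percentage of the reference inhibitor's shift, reaches about 5.3%, limit read from the data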;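 also: 0% = Tm of DMSO wells and 100% = Tm with sodium orthovanadate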
Beacon interf DR: beacon fluorescence artifact, dose response counter-screen. IC50, µM. 200 tested, under 10 active. shares compounds with DNMT1 inh. molecular beacon fluorescence, spectral interference counter-screen; call rule not given here
DNMT1 confirm: confirmation of human DNMT1 inhibitors; shares compounds with DNMT1 inh; DNMT1 molecular beacon HinP1I cleavage, fluorescence; inhibition, % at 10 µM; 2,300 tested, 8% active; AID 602385;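 active = average inhibition of at least 30% in the single-concentration confirmation test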
Beacon interf: counter-screen for DNMT1 inhibitors: spectral interference; shares compounds with DNMT1 inh; DNMT1 molecular beacon spectral interference counterscreen, fluorescence 485/520; activation (fluorescence interference), % at 10 µM; 2,300 tested, 1% active; AID 602387;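 active = activation of at least 30% at 10 µM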;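 also: DNMT1 catalytic domain with a HinP1I cleavage step and a FAM/dabcyl DNA beacon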
* = called active by the depositor; x = no result given.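 The calls were made as follows, unless noted: active = inhibition of at least 30% at 20 µM; inactive = the rest.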

SMILES	Scp-1 inhibitor	SUMO1-SIM PPI	DNMT1 inh	GRK2 aptamer HTS	STEP block	LMPTP block	Scp1 confirm	Scp-1 MG ctr	Scp-1 Tm shift	DNMT1 confirm	Beacon interf	others
O=C(CSc1nnc2c(n1)[nH]c1ccc(F)cc12)NC1CC1	-1.2	-9.6	1.2	2.0	0.5	0.4	x	x	x	x	x
Cc1ccc(NC(=O)CCCCCC2NC(=O)NC2C)cc1 (stereo not given)	-2.7	1.6	0.3	0.0	1.0	-0.1	11.4	4.5	x	x	x
CC(C)(C)Cc1nnc(NC(=O)Cc2cccs2)s1	57.7*	3.0	55.9*	0.0	8.4	21.0	62.9*	-20.8	7.2*	8.5	1.5
O=C(CSc1ncccn1)NC1CCCC1	x	-0.4	0.8	x	0.2	-3.1	x	x	x	x	x
O=C(Nc1ccccc1)Nc1nnc([C@H]2C[C@H](O)[C@@H](CO)O2)s1	x	-1.1	3.1	x	-2.3	3.6	x	x	x	x	x
C[C@@H]1CN([C@H](C)CO)C(=O)c2cc(Br)cnc2O[C@@H]1CN(C)C(=O)C1CCOCC1	x	-3.7	2.2	x	-3.7	-4.7	x	x	x	x	x
CC(C)Oc1ccc(CN2CCC2(C)C(=O)Nc2cccc3cccnc23)cc1 (stereo not given)	x	-3.2	-3.4	x	1.7	2.6	x	x	x	x	x
CC1=C(C(=O)N(C)C)CC(CC(=O)NCCN2CCOCC2)C(=O)N1CCCN1CCCC1=O (stereo not given)	x	-0.8	5.5	x	-4.0	-3.4	x	x	x	x	x
CSC1=N/C(=C\c2ccc(Br)o2)C(=O)S1	83.7*	14.5	100.5*	17.0	23.2	23.6	53.5*	-22.2	4.7	-1.8	0.2
COc1ccc(OC)c(NC(=O)COC(=O)c2cc3c(s2)CCC3)c1	79.2*	6.5	89.2*	42.0*	15.8	32.3	52.5*	-26.5	4.5	19.3	1.6
CN1CCN(c2nc3ccccn3c(=O)c2/C=C(\C#N)S(=O)(=O)c2ccc(Cl)cc2)CC1	-9.8	-21.2	-0.4	0.0	2.2	-0.8	x	x	x	x	x
COC(=O)[C@]12CCCCC=C1N(Cc1ccc3c(c1)OCO3)C(=O)[C@H](CC(=O)NCCC(C)C)C2	x	-3.2	x	x	x	-0.5	x	x	x	x	x
O=C(O)c1cccc(-n2cccc2/C=C2\SC(=O)N(Cc3ccccc3F)C2=O)c1	92.8*	-4.6	90.9*	45.0*	11.1	7.6	80.8*	-24.3	-6.3	6.0	-0.1
N#CC(C#N)=Cc1cccn1-c1ccc(C(=O)O)cc1	69.8*	-6.0	101.0*	0.0	23.6	6.6	61.0*	-12.8	0.9	21.1	-1.2
O=C1NC[C@H](CCCCN2C[C@H](Cc3ccccc3)N(CCC3CCCCC3)C(=O)C2=O)N(CCc2ccccc2)C1=O	x	4.4	x	x	x	1.7	x	x	x	x	x
N=C1C(c2nc3ccccc3s2)=C(O)CN1NC(=O)c1c[nH]c2ccccc12	63.5*	-7.1	64.9*	0.0	36.8	35.1	53.8*	-15.3	4.1	2.3	0.4
O=CC(O)C1OC(=O)C(O)C1O (stereo not given)	63.6*	10.6	89.8*	x	9.9	6.5	43.1*	-9.0	-14.6	44.2*	4.5	Beacon interf DR=>99
Cc1ccc(NC(=O)CN2C(=O)N/C(=C/c3cc(C)n(-c4cccc(C(=O)O)c4)c3C)C2=O)cc1	59.1*	29.9	83.8*	x	18.2	7.4	66.4*	-10.1	6.9*	9.6	-1.4
Cc1ccc(CSCC(=O)N/N=C/c2ccc(OCC(=O)Nc3ccc(C)cc3)cc2)cc1	112.0*	0.6	68.5*	0.0	11.0	44.3	79.5*	-11.2	-28.9	5.1	3.8
O=C(O)/C(=C/c1ccco1)NC(=O)c1ccccc1	74.9*	3.7	66.8*	12.0	5.0	-1.1	41.5*	-21.6	-15.2	2.0	2.9
Cc1ccc(NS(=O)(=O)c2cccc(C(=O)OCC(=O)NCc3ccco3)c2)cc1	5.6	6.3	-0.9	1.0	2.5	0.3	x	x	x	x	x
Cc1cc(C(=O)NCc2ccc(C(=O)O)o2)c(C)o1	56.2*	4.1	77.6*	9.0	3.8	0.2	52.2*	-9.8	-13.3	7.8	2.0
Cc1nc2ccc(C(=O)NCCCn3ccnc3)cn2c1N(C)C(=O)CCc1ccccc1	x	-0.5	3.7	x	-0.7	-10.0	x	x	x	x	x
C=C(C)C(=O)Nc1cccc(C2=NOC3(C2)C[C@H](C(N)=O)N(C(=O)COc2ccc(Cl)cc2)C3)c1 (stereo not given in full)	72.1*	103.6*	98.2*	97.0*	5.0	1.2	75.2*	2.0	-7.9	63.6*	-1.6	Beacon interf DR=>99
N#Cc1c(/N=C/c2ccc(-c3ccccc3C(=O)O)o2)sc2c1CCCC2	57.4*	-8.3	51.7*	19.0	17.3	3.2	43.4*	-20.8	8.0*	3.0	5.0
SMILES	Scp-1 inhibitor	SUMO1-SIM PPI	DNMT1 inh	GRK2 aptamer HTS	STEP block	LMPTP block	Scp1 confirm	Scp-1 MG ctr	Scp-1 Tm shift	DNMT1 confirm	Beacon interf	others
O=c1cc(CO)[nH]nc1CO	x	-1.6	9.4	x	-3.4	-0.7	x	x	x	x	x
NC(COCc1ccccc1)c1csc(Nc2ccc(C(=O)NCCO)cc2)n1 (stereo not given)	x	-1.4	-5.3	x	2.5	-1.3	x	x	x	x	x
Cc1nc(NCc2ccco2)c2c(C)c(C)sc2n1	-6.4	2.2	1.6	4.0	-1.0	4.4	x	x	x	x	x
O=C(Cn1c(=O)n(Cc2ccco2)c(=O)c2c3c(sc21)CCCCC3)c1ccccc1	55.9*	7.1	71.7*	0.0	6.4	6.8	2.7	-16.4	x	2.2	2.5
COc1cc(NC(=O)C2(C)CCN2C(C)C)cc(OC)c1OC (stereo not given)	x	3.2	-34.2	x	-1.5	-1.3	x	x	x	x	x
C=C(C)C(=O)Nc1cccc(C2=NOC3(C2)C[C@@H](C(N)=O)N(C(=O)C2(C)CC2)C3)c1 (stereo not given in full)	74.9*	91.0*	105.8*	91.0*	13.3	0.0	59.6*	-15.6	-5.5	102.7*	3.7	Beacon interf DR=>99
Cc1nc(Cl)sc1C(=O)Nc1ccc(F)cc1	-9.6	0.6	-1.9	x	-0.7	-0.6	x	x	x	x	x
COc1ccc(N2Cc3cccc(C(=O)N4CCN(C(=O)c5ccco5)CC4)c3C2=O)cc1	92.3*	9.3	80.3*	34.0	2.9	10.2	60.2*	-18.4	3.5	29.4	-1.8	Beacon interf DR=>99
CCOC(=O)c1cccc(-n2cccc2/C=C2\NC(=O)N(CC(=O)O)C2=O)c1	-2.7	-16.4	0.1	0.0	-0.3	0.4	x	x	x	x	x

Assay outcomes (PubChem BioAssay)
